For data set [1], the target named is T1, Free fatty acid receptor 2 (Homo sapiens) (UniProt O15552).
T1 sequence (whole entry): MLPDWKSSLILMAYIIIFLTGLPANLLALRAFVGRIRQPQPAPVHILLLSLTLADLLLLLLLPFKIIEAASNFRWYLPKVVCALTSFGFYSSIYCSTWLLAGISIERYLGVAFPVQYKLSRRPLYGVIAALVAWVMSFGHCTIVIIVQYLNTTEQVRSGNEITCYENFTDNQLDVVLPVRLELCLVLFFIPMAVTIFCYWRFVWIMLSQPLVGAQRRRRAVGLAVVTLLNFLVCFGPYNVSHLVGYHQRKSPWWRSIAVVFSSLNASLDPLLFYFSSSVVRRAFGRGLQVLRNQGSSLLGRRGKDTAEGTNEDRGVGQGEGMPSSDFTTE
In words: Agonist activity at human C-terminal eYFP tagged FFA2 receptor stably expressed in Flp-In T-Rex 293 cells assessed as inhibition of forskolin-induced cAMP production at 10 uM after 30 mins by HTR-FRET assay. The format is functional, cell-based. In general terms: Cyclic AMP is a second messenger, typically raised through Gs and lowered through Gi signalling.

The target in data set [2] is G-protein coupled receptor 84 (Homo sapiens) (UniProt Q9NQS5). As to the kind of experiment: Agonist activity at human C-terminal Gia tagged GPR84 receptor stably expressed in Flp-In T-Rex 293 cells assessed as inhibition of forskolin-induced cAMP production at 10 uM after 45 mins by HTR-FRET assay. The format is functional, cell-based.
For data set [3], the target named is Free fatty acid receptor 1 (Homo sapiens) (UniProt O14842). As to the kind of experiment: Agonist activity at human C-terminal eYFP tagged FFA1 receptor stably expressed in HEK293T cells cotransfected with nano-luciferase assessed as recruitment of beta-arrestin2 at 10 uM followed by TUG-770 addition prior to compound treatment by BRET assay. The format is cell-based. A general note: Bioluminescence resonance energy transfer reports proximity on the nanometre scale.

The target of data set [4] is T2, Free fatty acid receptor 4 (Homo sapiens) (UniProt Q5NUL3).
T2 sequence (whole entry): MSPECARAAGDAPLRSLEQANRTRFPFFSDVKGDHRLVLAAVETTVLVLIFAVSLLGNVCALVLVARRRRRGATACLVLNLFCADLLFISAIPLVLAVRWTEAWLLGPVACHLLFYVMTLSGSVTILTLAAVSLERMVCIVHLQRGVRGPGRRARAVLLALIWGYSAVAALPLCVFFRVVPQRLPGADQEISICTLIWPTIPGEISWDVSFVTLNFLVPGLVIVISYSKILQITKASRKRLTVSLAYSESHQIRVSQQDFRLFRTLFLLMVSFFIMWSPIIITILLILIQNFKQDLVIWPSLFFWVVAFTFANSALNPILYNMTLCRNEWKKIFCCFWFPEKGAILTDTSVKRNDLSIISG
As to the kind of experiment: Agonist activity at human C-terminal eYFP tagged FFA4 receptor stably expressed in HEK293T cells cotransfected with nano-luciferase assessed as recruitment of beta-arrestin2 at 10 uM followed by TUG-891 addition prior to compound treatment by BRET assay. The format is cell-based.

In data set [5] the target is T3, Free fatty acid receptor 3 (Homo sapiens, UniProt O14843).
T3 sequence (O14843 whole entry): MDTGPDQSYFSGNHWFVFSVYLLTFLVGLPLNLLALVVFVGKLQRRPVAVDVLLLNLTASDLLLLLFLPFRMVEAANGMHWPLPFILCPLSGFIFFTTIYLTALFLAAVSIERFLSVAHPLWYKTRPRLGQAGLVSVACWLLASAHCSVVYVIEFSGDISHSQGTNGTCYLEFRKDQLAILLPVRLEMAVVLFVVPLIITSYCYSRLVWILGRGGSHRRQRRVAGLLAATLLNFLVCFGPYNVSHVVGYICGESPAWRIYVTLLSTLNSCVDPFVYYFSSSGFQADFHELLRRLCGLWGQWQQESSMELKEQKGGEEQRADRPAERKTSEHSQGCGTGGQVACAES
As to the kind of experiment: (§1) Positive allosteric modulation at human FFA3 receptor stably expressed in Flp-In T-Rex HEK293 cells cotransfected with eYFP assessed as inhibition of forskolin-induced cAMP production measured after 1 hr in presence of 1 uM propionate by fluorescence plate reader assay. The format is functional, cell-based.

Data set [6] deals with Voltage-dependent L-type calcium channel subunit alpha-1C (Homo sapiens, UniProt Q13936). As to the kind of experiment: Displacement of [3H]-PN200-110 from recombinant full length human L-type calcium channel expressed in HEK293 cells at 10 uM incubated for 120 mins by radiometric scintillation counting method. The format is cell-based. As to conditions: hek293, 2 h.
In the next data set the test system is DRG neuron. As to the kind of experiment: Effect on intracellular calcium level in FFA3 knock out C57/BL6 mouse DRG neurons at 5 uM by Fura-8/AM staining based inverted fluorescence microscopy. The format is functional, cell-based. The essentials:
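DRGs from T9–L2 spinal cord of FFA3 knock-out and wild-type C57/BL6 mice; papain/L-cysteine then collagenase/dispase digestion (20 min each, 37 °C), trituration, matrigel coverslips, overnight culture in DMEM/10% FCS. Fura 8-AM (3 μM) loading 20 min, 37 °C; perfusion with HEPES buffer pH 7.4 at room temperature; ligand applied 3 min, then ionomycin 5 μM. Relative fluorescence; N = 3 mice.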
Background: Calcium assays in cells follow changes in intracellular calcium, usually with a dye or a luminescent sensor.

Data set [7] is described as follows: Chemical stability of compound in DMSO assessed as compound degradation at 25 degree C measured after 30 days by NMR analysis. The format is physicochemical. Conditions: 720 h.
Data set [8] in a line: Chemical stability of compound in DMSO at 25 degree C measured after 7 days by NMR analysis. The format is physicochemical. Conditions: read-out: Stability.
Data set [9] in a line: Chemical stability of compound in DMSO at 4 degree C measured after 30 days by NMR analysis. As to conditions: read-out: Stability. The format is physicochemical.
In data set [10] the target is T4, Free fatty acid receptor 3 (Mus musculus) (UniProt Q3UFD7).
T4 sequence (whole entry): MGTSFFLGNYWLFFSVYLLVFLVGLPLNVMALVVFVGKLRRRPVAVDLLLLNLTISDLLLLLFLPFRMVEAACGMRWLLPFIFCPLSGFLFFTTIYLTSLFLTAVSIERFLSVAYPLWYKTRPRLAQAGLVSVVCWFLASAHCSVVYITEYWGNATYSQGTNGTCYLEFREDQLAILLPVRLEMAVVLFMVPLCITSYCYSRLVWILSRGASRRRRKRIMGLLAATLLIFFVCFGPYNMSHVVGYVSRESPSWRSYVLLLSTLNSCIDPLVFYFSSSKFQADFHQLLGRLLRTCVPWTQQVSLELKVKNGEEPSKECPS
In words: Agonist activity at FFA3 in C57/BL6 mouse DRG neurons assessed as increase in intracellular calcium level at 5 uM by Fura-8/AM staining based inverted fluorescence microscopy. The format is functional, cell-based. The essentials: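 Mouse colonic-innervating DRGs (T9–L2), wild-type C57/BL6 and FFA3 knockout, digested with papain/L-cysteine then collagenase/dispase, triturated, cultured overnight on matrigel. Cells loaded with Fura 8-AM (3 μM, 20 min, 37 °C), perfused with HEPES buffer pH 7.4, ligand applied 3 min, then ionomycin 5 μM as positive control. Read-out: relative fluorescence by real-time imaging; N = 3 mice per genotype.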

Data set [11] is described as follows: Chemical stability of compound in DMSO at 4 degree C measured after 7 days by NMR analysis. The format is physicochemical. As to conditions: read-out: Stability.
In data set [12] the target is T3, Free fatty acid receptor 3. As to the kind of experiment: Agonist activity at human FFA3 receptor stably expressed in Flp-In T-Rex HEK293 cell membrane assessed as stimulation of [35S]-GTPgammaS binding measured after 1 hr in presence of GDP by liquid scintillation spectrometry.
The target of data set [13] is T3, Free fatty acid receptor 3.
For data set [14], the target named is T5, Free fatty acid receptor 3 (Homo sapiens) (UniProt O14843).
T5 sequence (whole entry): T3 sequence (O14843 whole entry)

The target of data set [15] is T5, Free fatty acid receptor 3 (Homo sapiens). Described as §1. The format is functional, cell-based.
For data set [16] the target is unchanged. The source holds these as a separate data set.
Data set [17] has the same target. In words: Negative allosteric modulation at human FFA3 receptor stably expressed in Flp-In T-Rex HEK293 cells cotransfected with eYFP assessed as effect on forskolin-induced cAMP production at 30 uM measured after 1 hr in presence of 3 uM propionate by fluorescence plate reader assay.

Active and inactive are the calls of the source. The calls are words filed in the database; no cut-off is given here.

Chain of Voltage-dependent L-type calcium channel subunit alpha-1C (Q13936 whole entry): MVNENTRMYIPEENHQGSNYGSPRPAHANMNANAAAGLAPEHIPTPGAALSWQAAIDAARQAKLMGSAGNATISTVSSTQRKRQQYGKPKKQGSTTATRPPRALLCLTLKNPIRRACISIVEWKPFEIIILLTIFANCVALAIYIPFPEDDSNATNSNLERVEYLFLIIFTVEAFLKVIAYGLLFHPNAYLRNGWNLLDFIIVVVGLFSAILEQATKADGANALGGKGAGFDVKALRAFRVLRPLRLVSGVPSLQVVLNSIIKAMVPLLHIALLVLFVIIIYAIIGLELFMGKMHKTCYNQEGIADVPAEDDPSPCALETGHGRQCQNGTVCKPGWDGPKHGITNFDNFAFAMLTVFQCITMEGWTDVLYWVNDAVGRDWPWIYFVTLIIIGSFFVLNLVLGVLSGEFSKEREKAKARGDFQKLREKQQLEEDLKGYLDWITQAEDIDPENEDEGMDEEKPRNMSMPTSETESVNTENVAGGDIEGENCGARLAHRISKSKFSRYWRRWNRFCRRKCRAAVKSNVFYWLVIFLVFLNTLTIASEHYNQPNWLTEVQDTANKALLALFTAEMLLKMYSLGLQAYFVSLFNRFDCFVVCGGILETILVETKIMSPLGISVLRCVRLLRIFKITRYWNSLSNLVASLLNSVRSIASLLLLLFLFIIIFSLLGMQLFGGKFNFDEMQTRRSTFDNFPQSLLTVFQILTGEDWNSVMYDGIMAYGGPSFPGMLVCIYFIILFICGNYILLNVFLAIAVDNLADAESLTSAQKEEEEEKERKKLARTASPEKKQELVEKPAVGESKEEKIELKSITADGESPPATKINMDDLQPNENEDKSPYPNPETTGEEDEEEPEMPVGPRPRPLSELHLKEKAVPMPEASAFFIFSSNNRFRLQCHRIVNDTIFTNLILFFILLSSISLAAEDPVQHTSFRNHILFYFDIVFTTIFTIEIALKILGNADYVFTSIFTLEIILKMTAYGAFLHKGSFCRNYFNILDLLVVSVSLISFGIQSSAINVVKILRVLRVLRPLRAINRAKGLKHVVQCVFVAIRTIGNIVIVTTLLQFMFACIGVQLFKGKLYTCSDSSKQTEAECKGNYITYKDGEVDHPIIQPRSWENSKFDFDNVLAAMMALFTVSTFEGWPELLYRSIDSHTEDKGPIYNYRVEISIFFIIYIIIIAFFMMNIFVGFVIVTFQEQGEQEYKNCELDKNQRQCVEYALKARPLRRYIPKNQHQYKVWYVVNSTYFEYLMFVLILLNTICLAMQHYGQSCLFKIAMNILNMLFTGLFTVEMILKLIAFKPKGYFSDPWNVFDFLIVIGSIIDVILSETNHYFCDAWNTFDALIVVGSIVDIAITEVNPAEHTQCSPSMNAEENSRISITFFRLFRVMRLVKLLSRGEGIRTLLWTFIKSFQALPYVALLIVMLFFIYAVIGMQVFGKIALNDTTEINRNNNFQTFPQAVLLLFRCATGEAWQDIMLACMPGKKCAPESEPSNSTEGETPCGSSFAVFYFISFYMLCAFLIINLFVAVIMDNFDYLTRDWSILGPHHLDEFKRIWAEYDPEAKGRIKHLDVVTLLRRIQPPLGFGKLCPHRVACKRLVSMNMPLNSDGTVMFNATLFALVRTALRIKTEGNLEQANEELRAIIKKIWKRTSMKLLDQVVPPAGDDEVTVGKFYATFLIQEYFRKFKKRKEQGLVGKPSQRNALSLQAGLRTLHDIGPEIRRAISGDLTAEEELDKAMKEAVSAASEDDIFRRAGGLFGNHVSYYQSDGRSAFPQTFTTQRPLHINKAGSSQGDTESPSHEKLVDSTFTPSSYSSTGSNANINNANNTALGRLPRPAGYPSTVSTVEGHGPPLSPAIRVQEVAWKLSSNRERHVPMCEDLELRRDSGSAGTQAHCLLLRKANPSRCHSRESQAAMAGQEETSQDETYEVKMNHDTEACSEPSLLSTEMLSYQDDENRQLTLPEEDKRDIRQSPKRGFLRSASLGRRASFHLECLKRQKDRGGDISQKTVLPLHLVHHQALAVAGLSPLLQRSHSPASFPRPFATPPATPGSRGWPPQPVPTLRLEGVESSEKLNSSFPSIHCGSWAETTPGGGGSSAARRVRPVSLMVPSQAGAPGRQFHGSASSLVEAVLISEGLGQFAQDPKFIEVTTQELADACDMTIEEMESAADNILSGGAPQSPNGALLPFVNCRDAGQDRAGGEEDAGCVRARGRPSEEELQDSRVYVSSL
Chain of G-protein coupled receptor 84 (Homo sapiens) (Q9NQS5 whole entry): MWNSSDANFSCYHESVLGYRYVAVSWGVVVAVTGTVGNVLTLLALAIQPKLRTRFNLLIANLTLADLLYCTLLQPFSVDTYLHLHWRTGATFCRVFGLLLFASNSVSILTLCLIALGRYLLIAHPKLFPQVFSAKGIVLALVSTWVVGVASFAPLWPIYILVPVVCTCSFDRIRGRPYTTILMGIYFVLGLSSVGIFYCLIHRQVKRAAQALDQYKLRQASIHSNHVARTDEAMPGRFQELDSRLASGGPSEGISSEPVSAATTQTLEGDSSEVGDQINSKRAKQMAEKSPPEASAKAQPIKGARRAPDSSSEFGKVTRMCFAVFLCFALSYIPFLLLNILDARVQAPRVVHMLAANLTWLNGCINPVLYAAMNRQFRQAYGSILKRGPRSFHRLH
Chain of Free fatty acid receptor 1 (Homo sapiens) (O14842 whole entry): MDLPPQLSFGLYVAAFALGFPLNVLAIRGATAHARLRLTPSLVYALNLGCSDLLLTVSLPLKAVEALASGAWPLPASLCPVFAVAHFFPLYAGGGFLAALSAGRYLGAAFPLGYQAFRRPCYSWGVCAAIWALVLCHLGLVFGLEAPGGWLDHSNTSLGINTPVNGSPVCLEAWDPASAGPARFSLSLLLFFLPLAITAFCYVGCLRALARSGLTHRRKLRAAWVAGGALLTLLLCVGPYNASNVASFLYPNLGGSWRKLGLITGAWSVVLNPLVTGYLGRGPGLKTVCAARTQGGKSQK

On to `CC1=C(C(=O)Nc2ccccc2C)C(c2ccco2)C2=C(CCCC2=O)N1` (centres undefined), for which the result in data set [1], in data set [2], in data set [3] and in data set [4] was inactive. Further, the EC50 (usually the midpoint of the concentration-response curve) in data set [5] was 0.537 µM. For the same compound, the “inhibition (INH)” value in data set [6] is reported as “Not Active”.
Take `CCCC1C(C(=O)Nc2cc(Cl)ccc2Cl)=C(C)NC2=C1C(=O)CCC2` (centres undefined): the outcome (with DRG neuron; in data set [1]; in data set [2]; in [3]; in [4]) was inactive. The Stability entry in [7] is “Unstable”. Also, the remaining at 168 h in data set [8] and in [11] was 100% each time. Moreover, the remaining at 720 h in [9] was 100%. The outcome in data set [10] was Active. In addition, the “inhibition (INH)” value in data set [6] was “Not Active”.
Regarding `CCC(=O)O` [PROPIONIC ACID], the figures for the EC50 in data set [12] and in [13] were 10.7 µM and 11.7 µM, respectively.
Take `CC1=C(C(=O)Nc2cc(Cl)ccc2Cl)C(CN)C2=C(CCCC2=O)N1` (centres undefined): the pEC50 result in data set [14] is “inactive”.
For the compound `Cc1ccccc1NC(=O)c1c(C)nc2c(c1-c1ccco1)C(=O)CCC2`, the pEC50 result in data set [14] and in data set [15] was “inactive” each time.
Regarding `Cc1ccccc1NC(=O)C1=C(c2ccccc2)NC2=C(C(=O)CCC2)C1c1ccco1` (centres undefined), the pEC50 entry in data set [14] was “inactive”.
Take `CC1=C(C(=O)Nc2cc(Cl)ccc2Cl)C(c2ccco2)C2=C(CCCC2=O)N1` (centres undefined): the outcome in [1], in data set [2], in [3] and in data set [4] was inactive. Besides, the “inhibition (INH)” value in [6] was “Not Active”.
On to `COC(=O)C1=C(C)NC2=C(C(=O)CCC2)C1CC(C)C` (centres undefined), for which the pEC50 entry in [14] was “inactive”.
Turning to `CC1=C(C(=O)c2ccccc2)C(CC(C)C)C2=C(CCCC2=O)N1` (centres undefined), the pEC50 entry in data set [14] is “inactive”.
As for `COC(=O)C1=C(C)NC(C)=C(C(=O)Nc2ccccc2C)C1CC(C)C` (centres undefined), the pEC50 result in data set [14] was “inactive”.
On to `CC1=C(C(=O)Nc2cc(Cl)ccc2Cl)C(CNC(=O)OC(C)(C)C)C2=C(CCCC2=O)N1` (centres undefined), for which, in data set [14], the pEC50 result is “inactive”.
As for `CC1=C(C(=O)Nc2ccccc2C)C(c2ccccc2Br)C2=C(CCCC2=O)N1` (centres undefined), the pEC50 result in [16] is “inactive”.
In the case of `CCN(CC)CCOCC1C(C(=O)Nc2cc(Cl)ccc2Cl)=C(C)NC2=C1C(=O)CCC2` (centres undefined), the pEC50 entry in data set [14] is “inactive”.
As to `CC1=C(C(=O)Nc2cc(Cl)ccc2Cl)C(CC2CCNCC2)C2=C(CCCC2=O)N1` (centres undefined), the pEC50 result in data set [14] is “inactive”.
As for `CC1=C(C(=O)Nc2cc(Cl)ccc2Cl)C(C2CCCC2)C2=C(CCCC2=O)N1` (centres undefined), the outcome in data set [1], in [2], in [3] and in [4] was inactive. Further, the “inhibition (INH)” value in data set [6] was “Not Active”.
Take `CC1=C(C(=O)Nc2cc(Cl)ccc2Cl)C(CC2CCN(C(=O)OC(C)(C)C)CC2)C2=C(CCCC2=O)N1` (centres undefined): the pEC50 entry in [14] is “inactive”. Also, the result in data set [17] was Active.
Turning to `CC1=C(C(=O)Nc2ccccc2C)C(CC(C)C)C(C(=O)c2ccccc2)=C(C)N1` (centres undefined), the pEC50 result in [14] and in data set [15] was “inactive” each time.
